Data reported in ChEMBL document CHEMBL1152425, “Systematic syntheses of influenza neuraminidase inhibitors: a series of carbosilane dendrimers uniformly functionalized with thioglycoside-type sialic acid moieties” (Bioorg Med Chem, 2009).

Assays:
[1] = molecular target: Neuraminidase (Influenza A virus, UniProt B4URF0); experiment: Inhibition of human Influenza A virus A/PR/8/34(H1N1) sialidase by fluorescence spectrophotometry; design: species or system Influenza A virus (A/Puerto Rico/8/1934(H1N1))
Procedure, shortened: (§1)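 Influenza A virus suspension in saline (HAU = 26) as sialidase source; mixed with glycodendrimer and 4-MU-Neu5Ac (0.4 mM final) in 20 mM acetate buffer pH 5.2; 37 °C, 30 min; stopped with 100 mM carbonate buffer pH 10.7; released 4-MU fluorescence ex 355/em 460 nm. IC50 read graphically from % inhibition vs concentration, in mM per monomeric sugar unit.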

[2] = molecular target: Neuraminidase (Influenza A virus (A/Memphis/1/1971(H3N2)), UniProt P03471); experiment: Inhibition of human influenza A/Memphis/1/71(H3N2) sialidase by fluorescence spectrophotometry; procedure, shortened: as §1
Neuraminidase (Influenza A virus (A/Memphis/1/1971(H3N2)), UniProt P03471), sequence (P03471 whole entry): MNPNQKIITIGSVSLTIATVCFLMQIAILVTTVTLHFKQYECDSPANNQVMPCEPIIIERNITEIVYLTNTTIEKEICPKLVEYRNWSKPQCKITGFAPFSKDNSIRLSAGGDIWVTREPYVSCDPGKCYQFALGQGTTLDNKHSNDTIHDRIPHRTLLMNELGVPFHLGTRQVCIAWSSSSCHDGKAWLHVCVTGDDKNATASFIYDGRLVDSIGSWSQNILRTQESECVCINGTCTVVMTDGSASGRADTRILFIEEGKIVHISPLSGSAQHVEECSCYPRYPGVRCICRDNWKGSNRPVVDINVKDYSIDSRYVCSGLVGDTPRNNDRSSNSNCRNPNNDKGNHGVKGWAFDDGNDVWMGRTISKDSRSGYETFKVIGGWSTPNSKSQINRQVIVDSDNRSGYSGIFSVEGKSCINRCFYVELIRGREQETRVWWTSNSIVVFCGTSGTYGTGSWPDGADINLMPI

Neuraminidase, sequence (B4URF0 whole entry): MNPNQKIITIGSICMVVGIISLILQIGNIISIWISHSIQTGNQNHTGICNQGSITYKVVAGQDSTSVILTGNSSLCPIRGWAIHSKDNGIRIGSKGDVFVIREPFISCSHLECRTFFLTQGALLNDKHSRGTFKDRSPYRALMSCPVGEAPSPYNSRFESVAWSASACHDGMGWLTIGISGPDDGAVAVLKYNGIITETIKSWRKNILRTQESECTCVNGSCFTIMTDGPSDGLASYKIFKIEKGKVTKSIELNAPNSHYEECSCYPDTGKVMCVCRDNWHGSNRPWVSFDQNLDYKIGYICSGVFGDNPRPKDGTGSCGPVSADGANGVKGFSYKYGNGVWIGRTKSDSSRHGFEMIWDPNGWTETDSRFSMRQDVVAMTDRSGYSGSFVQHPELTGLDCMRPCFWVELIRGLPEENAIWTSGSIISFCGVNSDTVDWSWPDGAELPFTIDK

Row | Compound | IC50 [1] | IC50 [2]
1 | CC(=O)N[C@H]1[C@H]([C@H](O)[C@H](O)CO)O[C@@](SCCCCCSCCCOCCC[Si](CCCOCCCSCCCCCS[C@]2(C(=O)O)C[C@H](O)[C@@H](NC(C)=O)[C@H]([C@H](O)[C@H](O)CO)O2)(CCCOCCCSCCCCCS[C@]2(C(=O)O)C[C@H](O)[C@@H](NC(C)=O)[C@H]([C@H](O)[C@H](O)CO)O2)CCCOCCCSCCCCCS[C@]2(C(=O)O)C[C@H](O)[C@@H](NC(C)=O)[C@H]([C@H](O)[C@H](O)CO)O2)(C(=O)O)C[C@@H]1O | 5 mM | 5 mM
2 | CC(=O)N[C@H]1[C@H]([C@H](O)[C@H](O)CO)O[C@@](SCCCCCSCCCCCC(=O)NCCC[Si](CCCNC(=O)CCCCCSCCCCCS[C@]2(C(=O)O)C[C@H](O)[C@@H](NC(C)=O)[C@H]([C@H](O)[C@H](O)CO)O2)(CCCNC(=O)CCCCCSCCCCCS[C@]2(C(=O)O)C[C@H](O)[C@@H](NC(C)=O)[C@H]([C@H](O)[C@H](O)CO)O2)c2ccccc2)(C(=O)O)C[C@@H]1O | 2.7 mM | 7.1 mM
3 | CC(=O)N[C@H]1[C@H]([C@H](O)[C@H](O)CO)O[C@@](SCCCCCSCCCOCCC[Si](CCCOCCCSCCCCCS[C@]2(C(=O)O)C[C@H](O)[C@@H](NC(C)=O)[C@H]([C@H](O)[C@H](O)CO)O2)(CCCOCCCSCCCCCS[C@]2(C(=O)O)C[C@H](O)[C@@H](NC(C)=O)[C@H]([C@H](O)[C@H](O)CO)O2)CCC[Si](C)(C)CCC[Si](CCCOCCCSCCCCCS[C@]2(C(=O)O)C[C@H](O)[C@@H](NC(C)=O)[C@H]([C@H](O)[C@H](O)CO)O2)(CCCOCCCSCCCCCS[C@]2(C(=O)O)C[C@H](O)[C@@H](NC(C)=O)[C@H]([C@H](O)[C@H](O)CO)O2)CCCOCCCSCCCCCS[C@]2(C(=O)O)C[C@H](O)[C@@H](NC(C)=O)[C@H]([C@H](O)[C@H](O)CO)O2)(C(=O)O)C[C@@H]1O | 5 mM | 1.25 mM
4 | CC(=O)N[C@H]1[C@H]([C@H](O)[C@H](O)CO)O[C@@](SCCCCCSCCCCCC(=O)NCCC[Si](CCCNC(=O)CCCCCSCCCCCS[C@]2(C(=O)O)C[C@H](O)[C@@H](NC(C)=O)[C@H]([C@H](O)[C@H](O)CO)O2)(CCCNC(=O)CCCCCSCCCCCS[C@]2(C(=O)O)C[C@H](O)[C@@H](NC(C)=O)[C@H]([C@H](O)[C@H](O)CO)O2)CCC[Si](CCC[Si](CCCNC(=O)CCCCCSCCCCCS[C@]2(C(=O)O)C[C@H](O)[C@@H](NC(C)=O)[C@H]([C@H](O)[C@H](O)CO)O2)(CCCNC(=O)CCCCCSCCCCCS[C@]2(C(=O)O)C[C@H](O)[C@@H](NC(C)=O)[C@H]([C@H](O)[C@H](O)CO)O2)CCCNC(=O)CCCCCSCCCCCS[C@]2(C(=O)O)C[C@H](O)[C@@H](NC(C)=O)[C@H]([C@H](O)[C@H](O)CO)O2)(CCC[Si](CCCNC(=O)CCCCCSCCCCCS[C@]2(C(=O)O)C[C@H](O)[C@@H](NC(C)=O)[C@H]([C@H](O)[C@H](O)CO)O2)(CCCNC(=O)CCCCCSCCCCCS[C@]2(C(=O)O)C[C@H](O)[C@@H](NC(C)=O)[C@H]([C@H](O)[C@H](O)CO)O2)CCCNC(=O)CCCCCSCCCCCS[C@]2(C(=O)O)C[C@H](O)[C@@H](NC(C)=O)[C@H]([C@H](O)[C@H](O)CO)O2)CCC[Si](CCCNC(=O)CCCCCSCCCCCS[C@]2(C(=O)O)C[C@H](O)[C@@H](NC(C)=O)[C@H]([C@H](O)[C@H](O)CO)O2)(CCCNC(=O)CCCCCSCCCCCS[C@]2(C(=O)O)C[C@H](O)[C@@H](NC(C)=O)[C@H]([C@H](O)[C@H](O)CO)O2)CCCNC(=O)CCCCCSCCCCCS[C@]2(C(=O)O)C[C@H](O)[C@@H](NC(C)=O)[C@H]([C@H](O)[C@H](O)CO)O2)(C(=O)O)C[C@@H]1O | 7.2 mM | 
5 | CC(=O)N[C@H]1[C@H]([C@H](O)[C@H](O)CO)O[C@@](SCCCCCSCCCOCCC[Si](CCCOCCCSCCCCCS[C@]2(C(=O)O)C[C@H](O)[C@@H](NC(C)=O)[C@H]([C@H](O)[C@H](O)CO)O2)(CCCOCCCSCCCCCS[C@]2(C(=O)O)C[C@H](O)[C@@H](NC(C)=O)[C@H]([C@H](O)[C@H](O)CO)O2)c2ccccc2)(C(=O)O)C[C@@H]1O | 5 mM | 5 mM
6 | CC(=O)N[C@H]1[C@H]([C@H](O)[C@H](O)CO)O[C@@](SCCCCCSCCC[Si](CCCSCCCCCS[C@]2(C(=O)O)C[C@H](O)[C@@H](NC(C)=O)[C@H]([C@H](O)[C@H](O)CO)O2)(CCCSCCCCCS[C@]2(C(=O)O)C[C@H](O)[C@@H](NC(C)=O)[C@H]([C@H](O)[C@H](O)CO)O2)CCC[Si](CCC[Si](CCCSCCCCCS[C@]2(C(=O)O)C[C@H](O)[C@@H](NC(C)=O)[C@H]([C@H](O)[C@H](O)CO)O2)(CCCSCCCCCS[C@]2(C(=O)O)C[C@H](O)[C@@H](NC(C)=O)[C@H]([C@H](O)[C@H](O)CO)O2)CCCSCCCCCS[C@]2(C(=O)O)C[C@H](O)[C@@H](NC(C)=O)[C@H]([C@H](O)[C@H](O)CO)O2)(CCC[Si](CCCSCCCCCS[C@]2(C(=O)O)C[C@H](O)[C@@H](NC(C)=O)[C@H]([C@H](O)[C@H](O)CO)O2)(CCCSCCCCCS[C@]2(C(=O)O)C[C@H](O)[C@@H](NC(C)=O)[C@H]([C@H](O)[C@H](O)CO)O2)CCCSCCCCCS[C@]2(C(=O)O)C[C@H](O)[C@@H](NC(C)=O)[C@H]([C@H](O)[C@H](O)CO)O2)CCC[Si](CCCSCCCCCS[C@]2(C(=O)O)C[C@H](O)[C@@H](NC(C)=O)[C@H]([C@H](O)[C@H](O)CO)O2)(CCCSCCCCCS[C@]2(C(=O)O)C[C@H](O)[C@@H](NC(C)=O)[C@H]([C@H](O)[C@H](O)CO)O2)CCCSCCCCCS[C@]2(C(=O)O)C[C@H](O)[C@@H](NC(C)=O)[C@H]([C@H](O)[C@H](O)CO)O2)(C(=O)O)C[C@@H]1O | 5 mM | 7 mM
7 | CC(=O)N[C@H]1[C@H]([C@H](O)[C@H](O)CO)O[C@@](SCCCCCSCCCOCCC[Si](CCCOCCCSCCCCCS[C@]2(C(=O)O)C[C@H](O)[C@@H](NC(C)=O)[C@H]([C@H](O)[C@H](O)CO)O2)(CCCOCCCSCCCCCS[C@]2(C(=O)O)C[C@H](O)[C@@H](NC(C)=O)[C@H]([C@H](O)[C@H](O)CO)O2)CCC[Si](CCC[Si](CCCOCCCSCCCCCS[C@]2(C(=O)O)C[C@H](O)[C@@H](NC(C)=O)[C@H]([C@H](O)[C@H](O)CO)O2)(CCCOCCCSCCCCCS[C@]2(C(=O)O)C[C@H](O)[C@@H](NC(C)=O)[C@H]([C@H](O)[C@H](O)CO)O2)CCCOCCCSCCCCCS[C@]2(C(=O)O)C[C@H](O)[C@@H](NC(C)=O)[C@H]([C@H](O)[C@H](O)CO)O2)(CCC[Si](CCCOCCCSCCCCCS[C@]2(C(=O)O)C[C@H](O)[C@@H](NC(C)=O)[C@H]([C@H](O)[C@H](O)CO)O2)(CCCOCCCSCCCCCS[C@]2(C(=O)O)C[C@H](O)[C@@H](NC(C)=O)[C@H]([C@H](O)[C@H](O)CO)O2)CCCOCCCSCCCCCS[C@]2(C(=O)O)C[C@H](O)[C@@H](NC(C)=O)[C@H]([C@H](O)[C@H](O)CO)O2)CCC[Si](CCCOCCCSCCCCCS[C@]2(C(=O)O)C[C@H](O)[C@@H](NC(C)=O)[C@H]([C@H](O)[C@H](O)CO)O2)(CCCOCCCSCCCCCS[C@]2(C(=O)O)C[C@H](O)[C@@H](NC(C)=O)[C@H]([C@H](O)[C@H](O)CO)O2)CCCOCCSCCCCCS[C@]2(C(=O)O)C[C@H](O)[C@@H](NC(C)=O)[C@H]([C@H](O)[C@H](O)CO)O2)(C(=O)O)C[C@@H]1O | 6.4 mM | 6.5 mM
8 | CC(=O)N[C@H]1[C@H]([C@H](O)[C@H](O)CO)O[C@@](SCCCCCSCCCCCC(=O)NCCC[Si](CCCNC(=O)CCCCCSCCCCCS[C@]2(C(=O)O)C[C@H](O)[C@@H](NC(C)=O)[C@H]([C@H](O)[C@H](O)CO)O2)(CCCNC(=O)CCCCCSCCCCCS[C@]2(C(=O)O)C[C@H](O)[C@@H](NC(C)=O)[C@H]([C@H](O)[C@H](O)CO)O2)CCCNC(=O)CCCCCSCCCCCS[C@]2(C(=O)O)C[C@H](O)[C@@H](NC(C)=O)[C@H]([C@H](O)[C@H](O)CO)O2)(C(=O)O)C[C@@H]1O | 4.8 mM | 8.8 mM
9 | CC(=O)N[C@H]1[C@H]([C@H](O)[C@H](O)CO)O[C@@](SCCCCCSCCCCCC(=O)NCCC[Si](CCCNC(=O)CCCCCSCCCCCS[C@]2(C(=O)O)C[C@H](O)[C@@H](NC(C)=O)[C@H]([C@H](O)[C@H](O)CO)O2)(CCCNC(=O)CCCCCSCCCCCS[C@]2(C(=O)O)C[C@H](O)[C@@H](NC(C)=O)[C@H]([C@H](O)[C@H](O)CO)O2)CCC[Si](C)(C)CCC[Si](CCCNC(=O)CCCCCSCCCCCS[C@]2(C(=O)O)C[C@H](O)[C@@H](NC(C)=O)[C@H]([C@H](O)[C@H](O)CO)O2)(CCCNC(=O)CCCCCSCCCCCS[C@]2(C(=O)O)C[C@H](O)[C@@H](NC(C)=O)[C@H]([C@H](O)[C@H](O)CO)O2)CCCNC(=O)CCCCCSCCCCCS[C@]2(C(=O)O)C[C@H](O)[C@@H](NC(C)=O)[C@H]([C@H](O)[C@H](O)CO)O2)(C(=O)O)C[C@@H]1O | 2.8 mM | 8.1 mM
